Calls of active or inactive are those of the source. No cut-off for these calls is given here.
Experiments:
[1] = tested on: Schistosoma mansoni; experiment: Antiparasitic activity against Schistosoma mansoni larva assessed as reduction of body contractility and movement at 5 ug/ml
[2] = tested on: Schistosoma mansoni; experiment: Antiparasitic activity against Schistosoma mansoni larva assessed as reduction of body contractility and movement at 5 ug/ml; assay type: functional, organism-based
Method in brief: (§1)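 Brazilian S. mansoni maintained in Swiss OF1 mice. Schistosomula recovered 21 days after percutaneous infection with 400 cercariae, and adults 49 days after 120 cercariae. Final concentration was 5 µg/ml for larvae and 50 µg/ml for adults, in RPMI/Tween 80/DMSO (1,000/0.95/3.8). Survival was followed over time and compared by pairwise log-rank tests (α = 1%).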

[3] = tested on: Schistosoma mansoni; experiment: Antiparasitic activity against Schistosoma mansoni adult worm assessed as reduction of body contractility and movement at 50 ug/ml; assay type: functional, organism-based
Method in brief: as §1

[4] = tested on: Schistosoma mansoni; experiment: Antiparasitic activity against Schistosoma mansoni adult worm assessed as reduction of body contractility and movement at 50 ug/ml within 7 hrs
[5] = tested on: Schistosoma mansoni; experiment: Antiparasitic activity against Schistosoma mansoni adult worm assessed as reduction of body contractility and movement at 50 ug/ml
[6] = tested on: Schistosoma mansoni; experiment: Antiparasitic activity against Schistosoma mansoni larva assessed as reduction of body contractility and movement at 5 ug/ml within 7 hrs; assay type: functional, organism-based
Method in brief: as §1

[7] = tested on: Schistosoma mansoni; experiment: Antiparasitic activity against Schistosoma mansoni assessed as parasite death at 5 ug/ml; assay type: functional
Method in brief: (§2)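 Schistosomula (day 21) and adults (day 49) were taken from percutaneously infected Swiss OF1 mice. Compounds were serially diluted in DMSO, with the last step into RPMI containing Tween 80, and worms were exposed across a concentration and time range. Survival was recorded and groups compared by pairwise log-rank tests (α = 1%).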

[8] = tested on: Schistosoma mansoni; experiment: Antiparasitic activity against Schistosoma mansoni assessed as parasite death at 10 ug/ml; assay type: functional
Method in brief: as §2

[9] = tested on: Schistosoma mansoni; experiment: Antiparasitic activity against Schistosoma mansoni assessed as parasite death at 300 ug/ml; assay type: functional
Method in brief: as §2

[10] = tested on: Schistosoma mansoni; experiment: Antiparasitic activity against Schistosoma mansoni assessed as parasite death at 100 ug/ml; assay type: functional
Method in brief: as §2

| Structure (SMILES) | Activity [1] | Activity [2] | Activity [3] | Activity [4] | Activity [5] | Activity [6] | Activity [7] [%] | Activity [8] [%] | Activity [9] [%] | Activity [10] [%] |
| --- | --- | --- | --- | --- | --- | --- | --- | --- | --- | --- |
| Clc1ccc2c(NCCN3CCC4(CC3)OCC3(CCCCC3)OO4)ccnc2c1 | Active | Active | Active | Active | Active |  |  |  |  |  |
| Clc1ccc2c(NCCN3CCC4(CC3)OCC3(CCCC3)OO4)ccnc2c1 | Active | Active | Active | Active | Active | Active |  |  |  |  |
| CC1(C)COC2(CCC(N[C@H]3CC[C@H](Nc4ccnc5cc(Cl)ccc45)CC3)CC2)OO1 (stereo partly specified) | Active | Active | Active | Active | Active | Active |  |  |  |  |
| O=C(C1CCCCC1)N1CC(=O)N2CCc3ccccc3C2C1 (stereo unspecified) [PRAZIQUANTEL] | Active | Active | Active |  | Active |  | 100 | 100 |  |  |
| CN(C1CCC2(CC1)OCC(C)(C)OO2)[C@H]1CC[C@H](Nc2ccnc3cc(Cl)ccc23)CC1 (stereo partly specified) | Active | Active | Active | inactive | Active | inactive |  |  |  |  |
| C[C@H]1[C@H](OC(=O)CCC(=O)O)O[C@@H]2O[C@@]3(C)CC[C@H]4[C@H](C)CC[C@@H]1[C@@]24OO3 [ARTESUNATE] |  |  |  |  |  |  |  |  | 100 |  |
| CO[C@H]1O[C@@H]2O[C@@]3(C)CC[C@H]4[C@H](C)CC[C@@H]([C@H]1C)[C@@]24OO3 [ARTEMETHER] |  |  |  |  |  |  |  |  | 100 |  |
| Clc1ccc2c(N[C@H]3CC[C@H](NC4CCC5(CC4)OCC4(CCCC4)OO5)CC3)ccnc2c1 (stereo partly specified) | Active | Active | Active | Active | Active | Active | 100 | 100 | 100 | 100 |
| CC1(C)COC2(CCC(N[C@H]3CC[C@H](Nc4ccnc5cc(C(F)(F)F)ccc45)CC3)CC2)OO1 (stereo partly specified) | Active | Active | Active | Active | Active |  |  |  |  |  |

— ChEMBL document CHEMBL1649215, “In vitro activities of trioxaquines against Schistosoma mansoni” (2009)
